The results in this text go back to ChEMBL document CHEMBL4020768 (Bioorg Med Chem Lett, 2017).

For the first assay, the target named is Sigma non-opioid intracellular receptor 1 (Homo sapiens, UniProt Q99720). Put plainly: Displacement of (+)-[3H]-pentazocine from recombinant human sigma 1 receptor expressed in baculovirus infected Sf9 insect cell membranes after 90 mins by scintillation counting method. In a few lines: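 Human σ1 cloned in pFastBac, baculovirus-expressed in Sf9 cells (infected at 4 x 10⁶ cells/mL, 27 °C, harvested 48 h); washed membranes, 2.5 µg protein per reaction in 50 mM Tris pH 8.0 with 10 nM [³H](+)-pentazocine and 8 competitor concentrations 10 pM–100 µM; 90 min at 37 °C; filtration on PEI-soaked glass fiber filters; scintillation counting; two or three independent experiments in triplicate.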
Chain of Sigma non-opioid intracellular receptor 1 (Q99720 whole entry): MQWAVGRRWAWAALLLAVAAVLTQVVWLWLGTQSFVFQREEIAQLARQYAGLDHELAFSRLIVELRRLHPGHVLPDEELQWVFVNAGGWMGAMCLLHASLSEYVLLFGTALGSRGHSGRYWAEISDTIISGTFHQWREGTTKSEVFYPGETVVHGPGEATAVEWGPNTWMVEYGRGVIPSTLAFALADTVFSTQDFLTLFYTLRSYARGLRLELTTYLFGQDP
One may read the Ki as a measure of affinity in units of concentration, obtained from inhibition or displacement. As to `CC(C)(C)c1ccc(CCCN2CCOCC2)cc1`, the Ki stood at 0.0026 µM.
Consider `CC(C)(C)c1ccc(CCCN2CCCCC2)cc1`, for which the inhibitory constant (Ki) turned out to be 0.0015 µM.
Same read-out and setting: the result for `c1ccc(CCCN2CCOCC2)cc1` reads 0.706 µM; that for `CC1CN(CCCc2ccc(C(C)(C)C)cc2)CC(C)O1` (mixture of isomers), 0.0084 µM.
In the case of `C[C@@H]1CN(CCCc2ccc(C(C)(C)C)cc2)C[C@@H](C)O1` (relative stereo), the inhibitory constant (Ki) was 0.0023 µM.
Regarding `CC1CCN(CCCc2ccc(C(C)(C)C)cc2)CC1`, the inhibition constant Ki was 0.0054 µM.

Tested on in a further assay: not listed separately
Put plainly: Selectivity ratio of Ki for recombinant rat sigma 2 receptor to Ki for recombinant human sigma 1 receptor.
With `CC(C)(C)c1ccc(CCCN2CCOCC2)cc1`, the Ratio Ki amounted to 360.
On the same count and under the same terms, in the case of `CC(C)(C)c1ccc(CCCN2CCCCC2)cc1` it was 21.
The same measure, in the same setting: the result for `c1ccc(CCCN2CCOCC2)cc1` reads 3; that for `CC1CN(CCCc2ccc(C(C)(C)C)cc2)CC(C)O1` (mixture of isomers), 9; that for `C[C@@H]1CN(CCCc2ccc(C(C)(C)C)cc2)C[C@@H](C)O1` (relative stereo), 29.
As for `CC1CCN(CCCc2ccc(C(C)(C)C)cc2)CC1`, the Ratio Ki came out at 3.

Another assay deals with T1, Sigma intracellular receptor 2 (Rattus norvegicus, UniProt Q5U3Y7).
T1 sequence (Q5U3Y7 whole entry): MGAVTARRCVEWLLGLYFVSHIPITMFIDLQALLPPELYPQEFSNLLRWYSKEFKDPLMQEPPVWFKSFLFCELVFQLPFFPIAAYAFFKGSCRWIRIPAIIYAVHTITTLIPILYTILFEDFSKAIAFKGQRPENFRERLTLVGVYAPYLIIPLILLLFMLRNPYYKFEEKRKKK
The experiment in a line: Displacement of (+)-[3H]-ditolylguanidine from recombinant rat sigma 2 receptor expressed in rat PC12 cell membranes after 90 mins in presence of sigma 1 receptor blocker (+)-SKF-10047 by scintillation counting method. The procedure, abridged:
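PC-12 cell membranes (12-30 µg protein per reaction) in 50 mM Tris pH 8.0 with 30 nM [³H]DTG plus 1.8 µM (+)-SKF-10,047 to block σ1 sites; competitor at graded concentrations; 90 min at 37 °C; filtration through 0.3% PEI-soaked glass fiber filters; scintillation counting; two or three independent experiments in triplicate.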
In the case of `CC(C)(C)c1ccc(CCCN2CCOCC2)cc1`, the inhibition constant (Ki) worked out at 0.93 µM.
`CC(C)(C)c1ccc(CCCN2CCCCC2)cc1`: the Ki turned out to be 0.0315 µM.
The same measure, in the same setting: the result for `CC(Cc1ccc(C(C)(C)C)cc1)CN1C[C@@H](C)O[C@@H](C)C1` (some centres undefined) [FENPROPIMORPH] reads 0.854 µM; that for `c1ccc(CCCN2CCOCC2)cc1`, 2.02 µM; that for `CC1CN(CCCc2ccc(C(C)(C)C)cc2)CC(C)O1` (mixture of isomers), 0.0779 µM.
Same read-out and setting: in the case of `C[C@@H]1CN(CCCc2ccc(C(C)(C)C)cc2)C[C@@H](C)O1` (relative stereo) it was 0.0661 µM.
On the same count and under the same terms, the result for `CC1CCN(CCCc2ccc(C(C)(C)C)cc2)CC1` reads 0.0138 µM.
